Data set [1] can be described thus: Stability of the compound in pH 7.4 PIPES buffer assessed as compound hydrolysis at 5 to 10 mg by 31p-NMR analysis. Type of data set: physicochemical.
Data set [2] deals with Mycobacterium tuberculosis. In words: Inhibition of Mycobacterium tuberculosis BlaC expressed in Escherichia coli at 100 uM using nitrocefin as substrate measured at 2 mins interval for 10 mins relative to control. In short, it runs like this: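 Purified BlaC was screened against each compound at a single concentration of 100 µM, and percent inhibition was read. Each % inhibition value comes from n ≥ 4 determinations and is reported with its standard deviation.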

The test system of data set [3] is Mycobacterium tuberculosis. Briefly: Time-dependent inhibition of Mycobacterium tuberculosis BlaC expressed in Escherichia coli assessed as inactivation rate constant using nitrocefin as substrate.

Consider `O=C(OP(=O)(O)OC(=O)c1ccc([N+](=O)[O-])cc1)c1ccc([N+](=O)[O-])cc1`, for which the Stability result in data set [1] is reported as “Unstable”.
On to `O=C(OP(=O)(O)OC(=O)c1ccc(Cl)c(Cl)c1)c1ccc(Cl)c(Cl)c1`, for which, in data set [1], the Stability entry is “Stable”. Moreover, the inhibition (in general, the share of the control response that was lost under treatment) in data set [2] is 20.2%.
As for `O=C(OP(=O)(O)OC(=O)c1ccc(F)cc1)c1ccc(F)cc1`, the K in data set [3] was 0.45 min⁻¹. Further, the Stability result in data set [1] is given as “Stable”. Moreover, the inhibition in data set [2] came to 84.3%.
As to `O=C(OP(=O)(O)OC(=O)c1ccc(-c2ccccc2)cc1)c1ccc(-c2ccccc2)cc1`, in data set [1], the Stability entry was “Stable”. Besides, the inhibition in data set [2] is 0%.
For `COc1ccc(C(=O)OP(=O)(O)OC(=O)c2ccc(OC)cc2)cc1`, the K in data set [3] turned out to be 0.212 min⁻¹. The Stability entry in data set [1] was “Stable”. In addition, in data set [2], the inhibition amounted to 65.5%.
Consider `O=C(OP(=O)(O)OC(=O)c1ccccc1)c1ccccc1`, for which the K in data set [3] worked out at 0.324 min⁻¹. In addition, the Stability result in data set [1] is reported as “Stable”. The molecule also displayed an inhibition in data set [2] of 52.3%.
Take `O=C(OP(=O)(O)OC(=O)c1ccc(Cl)cc1)c1ccc(Cl)cc1`: in data set [1], the Stability result is reported as “Stable”. Besides, the inhibition in data set [2] was 24.8%.
Regarding `N#Cc1ccc(C(=O)OP(=O)(O)OC(=O)c2ccc(C#N)cc2)cc1`, in data set [1], the Stability result was “Unstable”.
With `Cc1ccc(C(=O)OP(=O)(O)OC(=O)c2ccc(C)cc2)cc1`, in data set [1], the Stability result is “Stable”. The molecule further showed an inhibition in data set [2] of 41.2%.
For the molecule `O=C(OP(=O)(O)OC(=O)c1ccc(C(F)(F)F)cc1)c1ccc(C(F)(F)F)cc1`, in data set [1], the Stability result is recorded as “Stable”. The molecule also gave an inhibition in data set [2] of 42.5%.

(Values after ChEMBL document CHEMBL4387777, “Bis(benzoyl) phosphate inactivators of beta-lactamase C from Mtb” (Bioorg Med Chem Lett, 2019).)
